Results from ChEMBL document CHEMBL6083196, “Synthesis and cytotoxic activity of madecassic acid-silybin conjugate compounds in liver cancer cells” (2024).

Test system: HepG2
Experiment: Cytotoxicity against human HepG2 cells incubated for 96 hrs by MTT assay
Format: functional
Method in brief: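 Cells grown in DMEM with 10% FBS and 1% antibiotic at 37 °C, 5% CO2. Trypsinised, seeded at 3 × 10^4 cells per mL, treated over an eight-point titration for 96 h. MTT (0.5 mg mL−1) added for 4 h at 37 °C, formazan dissolved in DMSO, absorbance read at 570 nm. GI50 is the concentration halving the MTT signal versus untreated control. Ellipticine served as reference; n ≥ 3 repeats.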

**Q.** `COc1cc([C@H]2Oc3cc(-c4oc5cc(OC(C)=O)cc(OC(C)=O)c5c(=O)c4OC(=O)[C@]45CC[C@@H](C)[C@H](C)[C@H]4C4=CC[C@@H]6[C@@]7(C)C[C@@H](OC(C)=O)[C@H](OC(C)=O)[C@@](C)(COC(C)=O)[C@@H]7[C@H](O)C[C@@]6(C)[C@]4(C)CC5)ccc3O[C@@H]2COC(C)=O)ccc1OC(C)=O` was tested. Which GI50 did it give?
**A.** The GI50 was 471 µM.

**Q.** With `Cc1c2ccncc2c(C)c2c1[nH]c1ccccc12` [ELLIPTECINE] as the compound, how does the GI50 read?
**A.** The GI50 was 0.42 µM.

**Q.** With `COc1cc([C@H]2Oc3cc(-c4cc(=O)c5c(O)cc(OC(=O)[C@]67CC[C@@H](C)[C@H](C)[C@H]6C6=CC[C@@H]8[C@@]9(C)C[C@@H](OC(C)=O)[C@H](OC(C)=O)[C@@](C)(COC(C)=O)[C@@H]9[C@H](O)C[C@@]8(C)[C@]6(C)CC7)cc5o4)ccc3O[C@@H]2CO)ccc1O` as the compound, how does the GI50 read?
**A.** Its GI50 is > 500 µM.

**Q.** How did the GI50 turn out when `COc1cc([C@H]2Oc3cc([C@H]4Oc5cc(O)cc(O)c5C(=O)[C@@H]4OC(=O)CCCCCCCCCCNC(=O)[C@]45CC[C@@H](C)[C@H](C)[C@H]4C4=CC[C@@H]6[C@@]7(C)C[C@@H](OC(C)=O)[C@H](OC(C)=O)[C@@](C)(COC(C)=O)[C@@H]7[C@H](O)C[C@@]6(C)[C@]4(C)CC5)ccc3O[C@@H]2CO)ccc1O` was run?
**A.** Its GI50 is 383 µM.

**Q.** `CC(=O)OC[C@@]1(C)C2=CC[C@]3(C)C(CC=C4[C@@H]5[C@@H](C)[C@H](C)CC[C@]5(C(=O)O)CC[C@]43C)[C@@]2(C)C[C@@H](OC(C)=O)[C@@H]1OC(C)=O` (some centres undefined) was tested. Which GI50 did it give?
**A.** Its GI50 is 38.5 µM.

**Q.** How did the GI50 turn out when `COc1cc([C@H]2Oc3cc([C@H]4Oc5cc(OC(C)=O)cc(OC(C)=O)c5C(=O)[C@@H]4OC(=O)CNC(=O)[C@]45CC[C@@H](C)[C@H](C)[C@H]4C4=CC[C@@H]6[C@@]7(C)C[C@@H](OC(C)=O)[C@H](OC(C)=O)[C@@](C)(COC(C)=O)[C@@H]7[C@H](O)C[C@@]6(C)[C@]4(C)CC5)ccc3O[C@@H]2COC(C)=O)ccc1OC(C)=O` was run?
**A.** The GI50 was 122 µM.

**Q.** With `COc1cc([C@H]2Oc3cc([C@H]4Oc5cc(OC(C)=O)cc(OC(C)=O)c5C(=O)[C@@H]4OC(=O)CCCCCCCCCCNC(=O)[C@]45CC[C@@H](C)[C@H](C)[C@H]4C4=CC[C@@H]6[C@@]7(C)C[C@@H](OC(C)=O)[C@H](OC(C)=O)[C@@](C)(COC(C)=O)[C@@H]7[C@H](O)C[C@@]6(C)[C@]4(C)CC5)ccc3O[C@@H]2COC(C)=O)ccc1OC(C)=O` as the compound, how does the GI50 read?
**A.** Its GI50 is 199 µM.

**Q.** For `COc1cc([C@H]2Oc3cc([C@H]4Oc5cc(OC(C)=O)cc(OC(C)=O)c5C(=O)[C@@H]4OC(=O)CNC(=O)[C@]45CC[C@@H](C)[C@H](C)[C@H]4C4=CC[C@@H]6[C@@]7(C)C[C@@H](OC(C)=O)[C@H](OC(C)=O)[C@@](C)(COC(C)=O)C7=CC[C@@]6(C)[C@]4(C)CC5)ccc3O[C@@H]2COC(C)=O)ccc1OC(C)=O`, which GI50 is on record?
**A.** The GI50 was 243 µM.

**Q.** Which GI50 does the source give for `COc1cc([C@H]2Oc3cc([C@H]4Oc5cc(O)cc(O)c5C(=O)[C@@H]4O)ccc3O[C@@H]2CO)ccc1O` [SILYBIN A] here?
**A.** Its GI50 is 285 µM.
